Our source for the Activity, viability and inhibition values is ChEMBL document CHEMBL5357041, “Discovery of novel β-elemene hybrids with hydrogen sulfide-releasing moiety possessing cardiovascular protective activity for the treatment of atherosclerosis” (RSC Med Chem, 2024).

Data set [1] is described as follows: Induction of H2S release in phosphate buffer at 100 uM measured upto 150 mins under L-cysteine stimulated condition by microplate reader analysis. The following applies: 2.5 h. Put shortly: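 Compound (100 μM) incubated with 1 mM L-cysteine in phosphate buffer at 37 °C, sampled at 0–150 min. Each sample quenched with zinc acetate and trichloroacetic acid, then N,N-dimethyl-p-phenylenediamine and FeCl₃ in HCl added. Absorbance read at 670 nm after 10 min; H₂S quantified against a NaHS standard curve (5–150 μM).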

Data set [2] has as its system Thoracic aorta. Put plainly: Vasodilation activity against KCl-induced Sprague-Dawley rat thoracic aorta vessels contraction at 1 uM. The class given is functional. A digest of the protocol: (§1)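 Aortic rings of about 2 mm from anesthetized SD rats mounted in Krebs solution at 37 °C under oxygen, preload 9.8 mN, equilibrated about 1 h. Rings contracted with 25 mM K⁺, then compound added cumulatively. Relaxation (%) = (maximum KCl tension − tension after compound)/(maximum KCl tension − preload). ADT-OH served as control; mean ± SD, n = 4.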

Data set [3] deals with Thoracic aorta. Put plainly: Vasodilation activity against KCl-induced Sprague-Dawley rat thoracic aorta vessels contraction at 5 uM. In kind it is functional. A digest of the protocol:
as §1

Data set [4] deals with Thoracic aorta. Put plainly: Vasodilation activity against KCl-induced Sprague-Dawley rat thoracic aorta vessels contraction at 10 uM. The class given is functional. A digest of the protocol:
as §1

The test system of data set [5] is Thoracic aorta. Put plainly: Vasodilation activity against KCl-induced Sprague-Dawley rat thoracic aorta vessels contraction at 20 uM. The class given is functional. Put shortly:
as §1

In data set [6] the test system is Thoracic aorta. Put plainly: Vasodilation activity against KCl-induced Sprague-Dawley rat thoracic aorta vessels contraction at 40 uM. In kind it is functional. A digest of the protocol: as §1
A short description of data set [7]: Cytotoxicity against mouse BMDM cells assessed as cell viability at 50 uM incubated for 24 hrs by MTT assay. Conditions: BMDM cells (bone marrow-derived macrophages), read-out: Activity. The class given is toxicity, cell-based. Put shortly:
(§2)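 Primary bone marrow macrophages taken from 6-week-old male C57 mice and cultured 6–7 days before use. Compounds dosed for 24 h, then MTT added for 4 h and formazan dissolved in DMSO; absorbance read at 570 nm. Triplicate wells; medium-only and untreated-cell controls; mean ± SD, n = 4.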

The nature of data set [8]: Cytotoxicity against mouse BMDM cells assessed as cell viability at 100 uM incubated for 24 hrs by MTT assay. Conditions: BMDM cells (bone marrow-derived macrophages), read-out: Activity. In kind it is toxicity, cell-based. A digest of the protocol:
as §2

Data set [9] relates to RAW264.7. Put plainly: Lipid lowering activity in ox-LDL stimulated mouse RAW264.7 cells at 50 uM by oil red O staining based microscopic analysis. In kind it is functional, cell-based. A digest of the protocol: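 RAW 264.7 cells allowed to adhere 2 h, then exposed to ox-LDL (50 μg/mL) plus compound (50 μM) for 24 h. Cells fixed in 4% paraformaldehyde, stained with oil red O, rinsed in 60% isopropanol and counterstained with hematoxylin. Oil red O-positive area percentage quantified microscopically; ANOVA used.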

Data set [10] has as its system HUVEC. Put plainly: Inhibition of H2O2-induced oxidative damage in HUVECs preincubated for 24 hrs followed by H2O2 addition and measured after 2 hrs by MTT method. The following applies: Homo sapiens, time 26.0 hrs. In kind it is functional, cell-based. A digest of the protocol:
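HUVECs were seeded and grown 24 h at 37 °C, 5% CO₂, then given compound (0.5, 5 or 20 μM) for 24 h. Control and model wells received serum-free medium instead. Model and treated wells were then exposed to 1 mM H₂O₂ for 2 h, followed by MTT for 4 h, DMSO, and absorbance at 570 nm. Trolox was the positive control; mean ± SD, n = 5.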
On the technique in general: Formazan colour is commonly taken as a measure of viable cells.

In data set [11] the test system is HUVEC. Put plainly: Cytotoxicity against HUVECs at 0.5 to 200 uM incubated for 24 hrs by MTT assay. In kind it is toxicity, cell-based. Conditions: human, dose 0.5-200 µM. A digest of the protocol:
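HUVECs bought from ATCC; compounds given for 24 h, then MTT (5 mg/mL, 20 μL/well) added for 4 h. Formazan dissolved in DMSO and absorbance read at 570 nm. Medium-only and untreated-cell wells served as controls.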

Calls of active or inactive are those of the source. No cut-off for these calls is given here.

With `O=C(O)CCCCC1CCSS1` (stereo not drawn) [LIPOIC ACID, ALPHA], the Activity in [1] stood at 20 µM.
Turning to `C=C[C@]1(C)CC[C@@H](C(=C)COCCCCOc2ccc(C(N)=S)cc2)C[C@H]1C(=C)C`, the Activity in [2] turned out to be 4.61%; in data set [3], 4.13%; in data set [4] it was 17.37%; in [5], 15.38%; in [6], 30.23%. Besides, the viability at 24 h, 50 µM in data set [7] stood at 163%. In [8], the viability at 24 h, 100 µM amounted to 14.9%.
Turning to `C=C[C@]1(C)CC[C@@H](C(=C)COC(=O)/C=C\C(=O)OCCOc2ccc(-c3cc(=S)ss3)cc2)C[C@H]1C(=C)C`, the Activity in [2] is -4.07%; in data set [3], 1.54%; in [4] it was 7.28%; in [5], 12.57%; in [6], 10.78%. For the same compound, the viability at 24 h, 50 µM in [7] amounted to 99%. Also, the viability at 24 h, 100 µM in data set [8] stood at 89.7%.
With `C=C[C@]1(C)CC[C@@H](C(=C)COC(=O)C(NC(=O)CCCCC2CCSS2)C(C)CC)C[C@H]1C(=C)C` (stereo not given in full), the Activity in [2] is listed as -5.9%; in data set [3], -8.16%; in data set [4] it was 2.19%; in data set [5], 1.21%; in data set [6], 14.47%. Also, the viability at 24 h, 50 µM in [7] is 208%. The viability at 24 h, 100 µM in data set [8] is 268%.
Take `C=C[C@]1(C)CC[C@@H](C(=C)COCCCCCCOc2ccc(C(N)=S)cc2)C[C@H]1C(=C)C`: the Activity stood at 6.68% in data set [2]; 4.72% in data set [3]; 0.07% in [4]; 10.31% in [5]; 12.18% in data set [6]. Besides, the viability at 24 h, 50 µM in data set [7] was 279%. For the same compound, in data set [8], the viability at 24 h, 100 µM is 17.1%.
`C=C[C@]1(C)CC[C@@H](C(=C)COC(=O)C(NC(=O)CCC(=O)OCCOc2ccc(-c3cc(=S)ss3)cc2)C(C)CC)C[C@H]1C(=C)C` (stereo not given in full): the Activity in data set [2] is 1.7%; in data set [3], 3.38%; in data set [4], -6.76%; in [5], 4.83%; in [6], 14.29%; in [1] it was 100 µM. Moreover, in [7], the viability at 24 h, 50 µM was found to be 295%. In addition, the viability at 24 h, 100 µM in data set [8] was 584%.
Regarding `C=C[C@]1(C)CC[C@@H](C(=C)C)C[C@H]1C(=C)COC(=O)CCC(=O)OCCOc1ccc(-c2cc(=S)ss2)cc1`, the Activity in data set [2] was 7.47%; in data set [3] it was -8.64%; in [4], 14.98%; in [5], 13.2%; in [6] it was 7.43%. The viability at 24 h, 50 µM in [7] came out at 244%. Moreover, the viability at 24 h, 100 µM in data set [8] came out at 262%.
As for `C=C[C@]1(C)CC[C@@H](C(=C)COC(=O)CCC(=O)OCCOc2ccc(-c3nc(=O)ss3)cc2)C[C@H]1C(=C)C`, the Activity in [2] is -0.71%; in data set [3], 10.11%; in data set [4] it was 17.84%; in [5], 26.82%; in data set [6], 34.29%. The result in [9] was Active. In data set [7], the viability at 24 h, 50 µM came out at 266%. Moreover, the viability at 24 h, 100 µM in data set [8] was 254%.
With `C=C[C@]1(C)CC[C@@H](C(=C)COC(=O)CCCCCC(=O)Oc2ccc(-c3cc(=S)ss3)cc2)C[C@H]1C(=C)C`, the Activity in data set [2] is reported as -1.15%; in [3], 6.64%; in [4], 6.99%; in data set [5], 16.08%; in data set [6] it was 21.17%. For the same compound, the viability at 24 h, 50 µM in data set [7] is 232%. In addition, in data set [8], the viability at 24 h, 100 µM was 459%.
Take `C=C[C@]1(C)CC[C@@H](C(=C)COC(=O)CCCCCC(=O)Oc2ccc(-c3nc(=O)ss3)cc2)C[C@H]1C(=C)C`: the Activity in [2] is reported as -0.4%; in data set [3] it was 4.76%; in data set [4], 2.38%; in data set [5], 7.08%; in [6] it was 8.22%. The result in data set [9] was Active. The viability at 24 h, 50 µM in data set [7] turned out to be 323%. For the same compound, in data set [8], the viability at 24 h, 100 µM is 391%.
Turning to `C=C[C@]1(C)CC[C@@H](C(=C)COC(=O)CCCCCC(=O)Oc2ccc(C(N)=S)cc2)C[C@H]1C(=C)C`, the Activity in data set [2] is 1.2%; in [3] it was 4.53%; in data set [4], 2.67%; in data set [5], 4.19%; in data set [6] it was 6.38%. Besides, the viability at 24 h, 50 µM in [7] worked out at 177%. Besides, the viability at 24 h, 100 µM in data set [8] stood at 219%.
As to `C=C[C@]1(C)CC[C@@H](C(=C)COCCCCCCCCOc2ccc(C(N)=S)cc2)C[C@H]1C(=C)C`, the Activity is -4.54% in data set [2]; 1.71% in [3]; 8.86% in data set [4]; 12.44% in data set [5]; 19.64% in [6]. The outcome in data set [9] was Active. Also, the viability at 24 h, 50 µM in [7] turned out to be 74.5%. The viability at 24 h, 100 µM in [8] is 27.1%.
Consider `C=C[C@]1(C)CC[C@@H](C(=C)COC(=O)CCCCCCC(=O)Oc2ccc(-c3cc(=S)ss3)cc2)C[C@H]1C(=C)C`, for which the Activity in [2] is 12.81%; in [3] it was 5.04%; in [4] it was 0.55%; in data set [5] it was 7.96%; in data set [6], 14.68%. In addition, the viability at 24 h, 50 µM in data set [7] was found to be 189%. Besides, the viability at 24 h, 100 µM in [8] came out at 202%.
For the compound `C=C[C@]1(C)CC[C@@H](C(=C)C)C[C@H]1C(=C)COC(=O)C(NC(=O)CCC(=O)OCCOc1ccc(-c2cc(=S)ss2)cc1)C(C)CC` (stereo not given in full), the Activity in [2] is listed as 0.64%; in data set [3], 2.75%; in [4], 6.75%; in data set [5], 7.93%; in data set [6], 13%. Further, the viability at 24 h, 50 µM in [7] worked out at 269%. The viability at 24 h, 100 µM in data set [8] amounted to 272%.
On to `C=C[C@]1(C)CC[C@@H](C(=C)CO)C[C@H]1C(=C)C`, for which the Activity in data set [2] was 0.09%; in [3], 4.63%; in data set [4], 5.63%; in data set [5], 27.81%; in data set [6], 53.06%; in data set [11], “Non-Toxic”. In addition, in data set [10], the inhibition entry is “Active”. The viability at 24 h, 50 µM in data set [7] was 275%. Besides, the viability at 24 h, 100 µM in data set [8] was determined as 281%.
With `NC(=S)c1ccc(O)cc1`, the Activity in [1] was determined as 50 µM.
As for `C=C[C@]1(C)CC[C@@H](C(=C)COC(=O)CCC(=O)OCCOc2ccc(-c3cc(=S)ss3)cc2)C[C@H]1C(=C)C`, the Activity in data set [2] amounted to 1.27%; in [3], 6.87%; in [4], 11.63%; in data set [5] it was 12.67%; in data set [6], 12.14%; in [1] it was 100 µM. Besides, the viability at 24 h, 50 µM in [7] turned out to be 264%. For the same compound, in [8], the viability at 24 h, 100 µM worked out at 349%.
Consider `C=C[C@]1(C)CC[C@@H](C(=C)C)C[C@H]1C(=C)COC(=O)C(NC(=O)CCCCC1CCSS1)C(C)CC` (stereo not given in full), for which the Activity in data set [2] is recorded as 1.1%; in data set [3], 2.78%; in data set [4], -3.6%; in [5] it was 5.16%; in data set [6], 14.67%. Besides, in [7], the viability at 24 h, 50 µM came to 672%. Further, in data set [8], the viability at 24 h, 100 µM was found to be 882%.
Turning to `C=C[C@]1(C)CC[C@@H](C(=C)C)C[C@H]1C(=C)COC(=O)CCCCC1CCSS1` (stereo not given in full), the Activity in [2] is recorded as -19.8%; in data set [3] it was -2.4%; in data set [4], 20.75%; in data set [5], 24.52%; in data set [6] it was 17.27%. Also, the viability at 24 h, 50 µM in data set [7] came to 157%. Further, the viability at 24 h, 100 µM in [8] came to 336%.
Consider `C=C[C@]1(C)CC[C@@H](C(=C)COC(=O)CCCCC2CCSS2)C[C@H]1C(=C)C` (stereo not given in full), for which the Activity was -3.41% in [2]; -5.69% in data set [3]; 6.38% in [4]; 8.99% in [5]; 11.51% in data set [6]. The viability at 24 h, 50 µM in data set [7] was found to be 296%. In [8], the viability at 24 h, 100 µM is 378%.
